Bioassay records: PubChem, several laboratories
The entries come from a sample that favours hits as a whole.
Diaph inh CS: inhibits diaphorase or chemically oxidizes, flagging diaphorase assay artifacts | AID 1217 | diaphorase resazurin-to-resorufin fluorescence, NADH, 16 min; bacterial (C. kluyveri) enzyme, not human | inhibition, % at 20 µM | 190,000 compounds, 0.69% hits;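 active = primary screen inhibition at 20 µM above a set limit, cut at about 50% in these data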;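 note: plate controls were DMSO with full reaction for no effect and wells lacking NADH for full effect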
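Assay system: diaphorase enzyme from Clostridium kluyveri. Quantity: enzyme working solution with 0.14 U/mL diaphorase. Schedule: reaction incubation of 16 min at room temperature. Technique: resorufin fluorescence, excitation 544 nm, emission 590 nm. Controls: No-NADH positive control and DMSO neutral control.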
G6PDH CS: L. mesenteroides G6PDH inhibition counter-screen; Purified L. mesenteroides G6PDH, diaphorase/resazurin coupled fluorescence, 45 min; inhibition, % at 5 µM; 200,000 compounds, 0.12% hits; AID 1020
PfG6PD inh: PfG6PD (Plasmodium falciparum) enzyme inhibition | AID 504690 | inhibition, % at 20 µM | PfGluPho enzyme, NADPH resazurin-diaphorase fluorescence | 350,000 compounds, 0.78% hits;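 active = inhibition reaching at least a set limit at 20 µM in the primary screen, cut at about 59% in these data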;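 note: 0% = DMSO wells with substrate and 100% = DMSO wells lacking glucose-6-phosphate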
L major viab: Leishmania major promastigote growth inhibition. Leishmania major promastigotes, resazurin fluorescence viability. inhibition, % at 10 µM. 200,000 compounds, 9% hits;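 note: promastigotes grown with compound for 44 hours at 28 °C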
Diaphorase act: activates diaphorase or chemically reduces, flagging diaphorase assay artifacts; Diaphorase/resazurin coupled assay, resorufin fluorescence, 16 min; active compounds read high; 1 = vehicle wells, 0 = NADH-free wells; activation factor at 20 µM; 190,000 compounds, 0.005% hits;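 active = diaphorase activity raised at least twofold by the compound at 20 µM; inactive = activation factor below 2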
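Material: Purified diaphorase enzyme from Clostridium kluyveri | Buffer or medium: 50 mM HEPES pH 7.4 with 4.542 mM MgCl2, 0.005% Tween 20 | Times: 16 min enzyme reaction, ambient temperature | Signal: Red resorufin fluorescence at 544/590 nm excitation/emission | Measure: Increased resorufin signal from activators or reducing compounds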
DTT redox prof: compounds producing H2O2 with reducing agent – biochemical, NIH compound library profiling, artefact control for MLSCN library redox annotation, primary screen; AID 878; activation, % at 10 µM; DTT-dependent redox cycling H2O2, phenol red/HRP absorbance; 100% = 100 µM peroxide control, 0% = buffer; 200,000 compounds, 0.03% hits;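 active = activation of at least 50% relative to the plate's high and low controls in the primary single-dose screen; inactive = activation below 50%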;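 note: compound incubated with DTT at 0.8 mM final as the reducing agent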
* = called active by the depositor; . = no result given. Cut-off read from the data, not from the text of the source, unless noted: active = inhibition above about 50%; inactive = the rest.

SMILES	Diaph inh CS	G6PDH CS	PfG6PD inh	L major viab	Diaphorase act	DTT redox prof
Cc1onc(-c2c(Cl)cccc2Cl)c1C(=O)N1CCc2ccccc2C1	4.7	3.5	8.7	95.4*	1	1.5
CC1CCCN(c2ccc(/C=C(\C#N)c3nn(-c4ccccc4)c(N)c3C#N)cc2[N+](=O)[O-])C1 (centres undefined)	21.5	4.7	16.2	95.6*	0.8	-3.3
Cc1cccc(NS(=O)(=O)c2c(C)[nH]c(C)c2C(=O)N2CCCC2)c1	.	.	-4.9	.	.	.
CC(OC(=O)c1ccc(NC(=O)CC#N)cc1)C(=O)Nc1nc(-c2ccccc2)cs1 (centres undefined)	.	.	5.0	.	.	.
COCCNC(=O)c1ccccc1NC(=O)c1ccccc1N(C)S(=O)(=O)c1ccccc1	12.6	-1.4	-8.9	-0.2	0.9	0.2
O=S(=O)(Cc1ccccc1)N1CCC(N2CCN(c3ccccc3)CC2)CC1	14.3	-10.2	-2.1	98.0*	0.9	-0.3
CN(CC1CCCO1)S(=O)(=O)c1ccc(C(=O)Nc2nc(-c3ccccn3)cs2)cc1 (centres undefined)	24.1	-42.8	-26.2	100.3*	0.8	-0.9
CCn1c(C)cc(=S)c2ccccc21	26.4	-14.0	51.1	24.3	0.7	0.1
CC(=O)N(C)c1ccc(NC(=O)Nc2ccc(C)cc2)cc1	7.1	-1.6	-17.1	1.6	0.9	-0.1
CCCN1CCN(c2ncnc3c2nnn3Cc2ccccc2)CC1	-4.2	15.1	-2.1	97.3*	1	1.8
Cc1noc(C)c1NC(=O)Nc1ccc2c(c1)CC(=O)N([C@@H](C)CO)C[C@@H](C)[C@@H](CN(C)C(=O)Nc1cccc3ccccc13)O2	.	.	0.0	.	.	.
O=C(CN1C(=O)COc2ccccc21)NC1CCCC1	.	.	-19.1	.	.	.
CCC(C)(C)n1nnnc1C(c1cccnc1)N1CCCc2ccccc21 (centres undefined)	17.5	10.7	-4.3	45.0	0.8	1.7
Cc1ccc(C)n1-c1ccc(C(=O)Nc2ccccc2F)cc1	1.2	3.9	-0.4	4.2	1	-0.9
O=C(CSc1cccc[n+]1[O-])Nc1ccccc1Oc1ccccc1	4.2	1.5	14.7	100.2*	1	0.4
CN(C)Cc1ccccc1CNC(=O)c1ccc(Cl)c(S(=O)(=O)NC2CC2)c1	.	.	-10.4	.	.	.
CC1CCC2(CC1)NC(=O)N(NC(=O)CSc1nnc(NC3CC3)s1)C2=O (centres undefined)	.	.	3.6	.	.	.
COc1ccccc1/C=C(/C(=O)OCC(=O)NCc1ccccc1)c1ccccc1	19.9	1.7	0.0	62.0*	0.8	0.1
C=CCSC1=N/C(=C\c2cc(OCC)c(OC(C)=O)c([N+](=O)[O-])c2)C(=O)S1	56.8*	0.0	36.3	-1.1	0.4	0.2
CCn1cc(C(=O)NCc2ccccc2)c(=O)c2cc(F)c(N3CCN(C(=O)c4ccco4)CC3)cc21	19.4	2.9	17.4	95.4*	0.8	0.6
O=C(CSc1nc2[nH]ncc2c(=O)n1-c1ccc(Cl)c(Cl)c1)NCc1ccccc1Cl	21.7	8.2	-20.7	77.5*	0.8	0.1
C=CCn1c(C)cc(C(=O)COc2ccc(S(=O)(=O)N3CCCC3)cc2[N+](=O)[O-])c1C	21.6	3.4	5.6	86.1*	0.8	-0.5
Cc1cc(C)cc(N(CC(=O)Nc2ccccc2)C2=NC3CS(=O)(=O)CC3S2)c1 (centres undefined)	2.3	7.3	-4.3	64.4*	1	0.0
CCC(O)CC(C(=O)NNc1ccccc1)C(=O)NNc1ccccc1 (centres undefined)	-0.2	2.7	4.9	71.8*	1	0.7
Cc1ccc(CNC(=O)c2csc3c2CCCCC3)cc1	0.0	5.4	-1.7	-1.3	1	0.3
SMILES	Diaph inh CS	G6PDH CS	PfG6PD inh	L major viab	Diaphorase act	DTT redox prof
CCOc1ccc(CN(C)CC(=O)Nc2cccc(S(=O)(=O)N(C)c3ccccc3)c2)cc1	20.8	4.4	23.5	74.0*	0.8	0.0
CC(=O)N1CCN(c2ccc(NCc3ccc(-c4cccc(Cl)c4)o3)cc2)CC1	.	.	45.0	.	.	.
Cn1nnnc1SCc1csc(C2C(C#N)=C(N)OC3=C2C(=O)CCC3)c1 (centres undefined)	5.9	0.0	-12.3	1.6	0.9	-0.2
CCOC(=O)c1c(S(=O)(=O)N2CCN(Cc3ccccc3)CC2)c(C)n(C)c1C	.	.	-2.3	.	.	.
COC(=O)CSc1nc2cc(OC)ccc2cc1C#N	2.1	3.2	0.6	-3.4	1	-0.6
Cc1ccccc1NC(=O)c1ccc(C)c(S(=O)(=O)Nc2cccnc2)c1	.	.	-37.7	.	.	.
CCC(C)OC(=O)C1=C(C)OC23OC(N)=C(C#N)C12C(=O)c1ccccc13 (centres undefined)	27.2	4.0	-11.7	86.1*	0.7	-0.1
Clc1ccc(OCCOCCN2CCCCC2)c(Br)c1	14.2	-4.1	-3.9	99.8*	0.9	3.2
CC(C)Cc1nnc(NC(=O)C2CCCC2)s1	.	.	-3.2	.	.	.
O=C(NCc1ccccc1)c1ccc2c(=O)n(CC3CCCO3)c(=S)[nH]c2c1 (centres undefined)	13.7	-5.5	-17.0	10.9	0.9	-7.6
Cc1ccc(C)n1NC(=O)c1cccc(Cl)c1	1.7	-5.0	4.7	92.4*	1	0.6
CN(Cc1ccccc1)C(=O)N1CCOCC1	.	.	-8.8	.	.	.
COc1ccc(CN2CCN(S(=O)(=O)c3ccc(C)cc3)CC2)cc1Br	19.2	7.1	10.2	67.7*	0.8	0.2
CCOc1cccc2cc(C(=O)N3CCN(C/C=C/c4ccccc4)CC3)c(=O)oc12	20.1	2.4	10.1	96.0*	0.8	1.0
Cc1noc(C)c1COc1ccc(C(=O)N2CCC(C(N)=O)CC2)cc1	.	.	2.9	.	.	.
Cc1ccc(NC(=S)N2CCN(C(=O)C3CCCO3)CC2)cc1 (centres undefined)	-9.9	12.8	-6.6	-1.3	1.1	-0.8
O=C(CN1CCN(S(=O)(=O)c2ccccc2)CC1)Nc1ccccc1C(=O)c1ccccc1	9.0	-43.8	20.2	3.3	0.9	1.2
O=C1c2cccc3c([N+](=O)[O-])ccc(c23)C(=O)N1c1ccc(Cl)cn1	43.5	6.6	56.8	100.5*	0.6	-4.3
COc1ccc(NC(=O)c2ccc(NCCCN3CCOCC3)c([N+](=O)[O-])c2)cc1	8.8	-12.4	4.3	54.7*	0.9	0.4
CC1=C(C(=O)N(C)C)C(c2ccc(C)s2)NC(=S)N1 (centres undefined)	4.2	2.1	-7.5	-5.0	1	-1.0
CCCCCOC(=O)c1c(N)n(CCOC)c2nc3ccccc3nc12	32.5	9.8	22.8	99.9*	0.7	-4.2
COc1ccc(C2N(S(=O)(=O)c3ccccc3)CCN2S(=O)(=O)c2ccc(C)cc2)cc1 (centres undefined)	4.4	4.0	-7.6	99.8*	1	0.6
